Measurements taken from ChEMBL document CHEMBL4028903 (J Med Chem, 2017).
≈ marks a conversion by molar mass, not a printed value. Calls of active or inactive are those of the source. No cut-off for these calls is given here.

How the values were obtained:
[1] = AUC in rat at 10 mg/kg, po administered via gavage by LC-MS/MS analysis; type: ADME, organism-based; conditions: in vivo
Method in brief: (§1)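 Rats were dosed IV as a solution in 75% PEG300:25% D5W, or orally as a suspension in 0.5% methylcellulose, 0.5% Tween80 and 99% water.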

[2] = Solubility of the compound in fasted state simulated intestinal fluid at pH 6.8; type: physicochemical
[3] = Clearance in rat at 3 mg/kg, iv by LC-MS/MS analysis; type: ADME, organism-based; conditions: in vivo; method in brief: as §1
[4] = Extraction ratio in rat liver microsomes; type: ADME, microsome; conditions: read-out: ERH
[5] = Volume of distribution at steady state in rat at 3 mg/kg, iv by LC-MS/MS analysis; type: ADME, organism-based; conditions: in vivo, read-out: Vdss; method in brief: as §1
[6] = Cmax in rat at 10 mg/kg, po administered via gavage by LC-MS/MS analysis; type: ADME, organism-based; design: dose 10 mg/kg, route oral; conditions: in vivo; method in brief: as §1
[7] = biological target: T1, Bile acid receptor (Homo sapiens, UniProt Q96RI1); assay: Agonist activity at human FXR expressed in HEK293T cells assessed as BSEP promoter driven cellular transcriptional activity after 24 hrs by luciferase reporter gene assay; type: cell-based, HEK-293T
T1 sequence (Q96RI1 whole entry): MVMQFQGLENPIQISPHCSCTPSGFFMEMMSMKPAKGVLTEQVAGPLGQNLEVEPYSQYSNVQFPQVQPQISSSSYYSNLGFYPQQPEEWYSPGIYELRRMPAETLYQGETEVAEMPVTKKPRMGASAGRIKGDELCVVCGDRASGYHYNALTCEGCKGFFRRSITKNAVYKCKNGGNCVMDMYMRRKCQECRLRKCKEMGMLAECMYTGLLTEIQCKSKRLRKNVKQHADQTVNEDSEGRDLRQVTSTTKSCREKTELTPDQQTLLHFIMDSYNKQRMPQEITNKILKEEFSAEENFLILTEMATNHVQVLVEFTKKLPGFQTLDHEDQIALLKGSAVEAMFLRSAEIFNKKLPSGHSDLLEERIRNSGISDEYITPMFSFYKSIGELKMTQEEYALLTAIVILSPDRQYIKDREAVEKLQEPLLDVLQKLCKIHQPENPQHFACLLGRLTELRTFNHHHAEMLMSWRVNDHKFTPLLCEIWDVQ

[8] = Dissociation constant, pKa of compound; type: physicochemical
[9] = Extraction ratio in human liver microsomes; type: ADME, microsome; conditions: read-out: ERH
[10] = Terminal half life in rat at 3 mg/kg, iv by LC-MS/MS analysis; type: ADME, organism-based; conditions: in vivo, read-out: beta t1/2 (converted); method in brief: as §1
[11] = Oral bioavailability in rat at 10 mg/kg administered via gavage by LC-MS/MS analysis; type: ADME, organism-based; conditions: in vivo; method in brief: as §1
[12] = biological target: T1, Bile acid receptor; assay: Agonist activity at recombinant human GST-tagged FXR ligand binding domain (193 to 472 residues) expressed in baculovirus infected insect cells assessed as induction of interaction with biotin labelled SRC-1 after 1 hr by HTRF assay
[13] = biological target: T2, G-protein coupled bile acid receptor 1 (Homo sapiens, UniProt Q8TDU6); assay: Agonist activity at human TGR5
T2 sequence (Q8TDU6 whole entry): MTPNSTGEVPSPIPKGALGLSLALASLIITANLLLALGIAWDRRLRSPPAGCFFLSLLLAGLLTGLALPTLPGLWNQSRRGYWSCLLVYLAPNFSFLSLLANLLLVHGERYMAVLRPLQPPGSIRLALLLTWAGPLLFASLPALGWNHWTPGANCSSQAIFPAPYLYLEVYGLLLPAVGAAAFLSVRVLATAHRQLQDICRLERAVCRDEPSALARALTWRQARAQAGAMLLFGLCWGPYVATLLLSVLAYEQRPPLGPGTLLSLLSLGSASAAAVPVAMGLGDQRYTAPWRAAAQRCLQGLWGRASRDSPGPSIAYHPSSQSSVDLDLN

[14] = biological target: T3, G-protein coupled bile acid receptor 1 (Mus musculus, UniProt Q80SS6); assay: Agonist activity at mouse TGR5
T3 sequence (Q80SS6 whole entry): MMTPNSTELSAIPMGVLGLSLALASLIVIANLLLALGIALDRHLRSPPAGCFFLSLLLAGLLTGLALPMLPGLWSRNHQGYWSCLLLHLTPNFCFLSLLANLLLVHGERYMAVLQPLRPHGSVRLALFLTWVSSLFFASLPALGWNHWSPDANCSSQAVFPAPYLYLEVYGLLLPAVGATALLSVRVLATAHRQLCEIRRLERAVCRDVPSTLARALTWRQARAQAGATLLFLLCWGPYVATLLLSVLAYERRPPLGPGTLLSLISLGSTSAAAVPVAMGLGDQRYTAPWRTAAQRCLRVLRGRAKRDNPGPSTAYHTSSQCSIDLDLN

[15] = biological target: T2, G-protein coupled bile acid receptor 1; assay: Agonist activity at human TGR5 relative to control; conditions: read-out: Efficacy
[16] = tested on: Rattus norvegicus; assay: In vivo agonist activity at FXR in po dosed Sprague-Dawley rat assessed as induction of BSEP mRNA level in liver administered as single dose measured 7 hrs post dose by qPCR analysis
[17] = tested on: Rattus norvegicus; assay: In vivo agonist activity at FXR in Sprague-Dawley rat assessed as induction of SHP mRNA level in ileum at 0.3 mg/kg, po administered as single dose after 7 hrs post dose by qPCR analysis; type: functional, organism-based
[18] = tested on: Rattus norvegicus; assay: In vivo agonist activity at FXR in Sprague-Dawley rat assessed as induction of SHP mRNA level in liver at 1 mg/kg, po administered as single dose after 7 hrs post dose by qPCR analysis relative to control; type: functional
[19] = tested on: Rattus norvegicus; assay: In vivo agonist activity at FXR in po dosed Sprague-Dawley rat assessed as induction of SHP mRNA level in liver administered as single dose after 7 hrs post dose by qPCR analysis; type: functional, organism-based
[20] = tested on: Rattus norvegicus; assay: In vivo agonist activity at FXR in Sprague-Dawley rat assessed as induction of FGF15 mRNA level in ileum at 0.3 mg/kg, po administered as single dose after 7 hrs post dose by qPCR analysis; type: functional, organism-based
[21] = tested on: Rattus norvegicus; assay: In vivo agonist activity at FXR in po dosed Sprague-Dawley rat assessed as induction of SHP mRNA level in ileum administered as single dose measured 7 hrs post dose by qPCR analysis; type: functional, organism-based
[22] = tested on: Rattus norvegicus; assay: In vivo agonist activity at FXR in po dosed Sprague-Dawley rat assessed as induction of BSEP mRNA level in liver administered as single dose after 7 hrs post dose by qPCR analysis; type: functional, organism-based

SMILES | AUC [1] [µM·h] | solubility [2] [µM] | clearance [3] [mL/min/kg] | hepatic extraction ratio [4] | Vd [5] [L/kg] | Cmax [6] [nM] | EC50 [7] [nM] | pKa [8] | hepatic extraction ratio [9] | half-life [10] [min] | bioavailability [11] [%] | EC50 [12] [nM] | also measured
Cc1cc(C(=O)O)cc2sc(N3C4CCC3CC(OCc3c(-c5ccccc5OC(F)(F)F)noc3C3CC3)C4)nc12 (stereo not given) | 0.832 | < 10 | 14 | < 0.18 | 0.84 | 86 | 0.82 | 5.5 | < 0.21 | 60 | 3 | 0.49 | 
COc1cc(C(=O)O)cc2sc(N3C4CCC3CC(OCc3c(-c5ccccc5OC(F)(F)F)noc3C3CC3)C4)nc12 (stereo not given) | 2.67 | 75 (≈ 46.2 µg/mL) | 9 | 0.5 | 0.26 | 1990 | 0.42 | 4.5 | 0.64 | 42 | 9 | 0.57 | 
CC[C@H]1[C@@H](O)[C@H]2[C@@H]3CC[C@H]([C@H](C)CCC(=O)NCC(=O)O)C3(C)CC[C@@H]2[C@@]2(C)CC[C@@H](O)C[C@@H]12 (single isomer, unassigned) |  |  |  |  |  |  |  |  |  |  |  |  | EC50 [13]: 315 nM; EC50 [14]: 637 nM; Emax [15]: 101%
O=C(O)c1cc(F)c2nc(N3C4CCC3CC(OCc3c(-c5ccccc5C(F)(F)F)noc3C3CC3)C4)sc2c1 (stereo not given) | 3.64 | 510 (≈ 300 µg/mL) | 11 | 0.19 | 0.6 | 2110 | 0.54 | 4 | 0.36 | 108 | 14 | 0.46 | Activity [16]: Dose-dependent effect; Activity [17]: Active; fold change (FC) [18]: 6; Activity [19]: Dose-dependent effect; Activity [20]: Active; Activity [21]: Dose-dependent effect; Activity [22]: Dose-dependent effect
CC[C@H]1[C@@H](O)[C@@H]2[C@H](CC[C@]3(C)[C@@H]([C@H](C)CCC(=O)O)CC[C@@H]23)[C@@]2(C)CC[C@@H](O)C[C@@H]12 [OBETICHOLIC ACID] |  |  |  |  |  |  |  |  |  |  |  |  | EC50 [14]: 5740 nM
O=C(O)c1ccc2nc(N3CCC(OCc4c(-c5ccccc5OC(F)(F)F)noc4C4CC4)CC3)sc2c1 | 4.57 | 70 (≈ 39.2 µg/mL) | 24 |  | 1.2 | 382 |  |  |  | 60 | 37 |  | 
O=C(O)c1ccc2nc(N3CCC(OCc4c(-c5c(Cl)cccc5Cl)noc4C4CC4)CC3)sc2c1 | 0.39 | 61 (≈ 33.2 µg/mL) | 50 | 0.58 | 0.55 | 44 | 9.5 |  | 0.81 | 20.4 | 6 | 8.3 | 
O=C(O)c1ccc2nc(N3CCC(OCc4c(-c5c(F)cccc5F)noc4C4CC4)CC3)sc2c1 |  | 169 (≈ 86.5 µg/mL) |  | 0.52 |  |  | 88 |  | 0.27 |  |  |  | 
CC[C@H]1[C@@H](O)[C@H]2[C@@H]3CC[C@H]([C@H](C)CCC(=O)NCCS(=O)(=O)O)C3(C)CC[C@@H]2[C@@]2(C)CC[C@@H](O)C[C@@H]12 (single isomer, unassigned) |  |  |  |  |  |  |  |  |  |  |  |  | EC50 [13]: 205 nM; EC50 [14]: 906 nM; Emax [15]: 102%
O=C(O)c1ccc2nc(N3CC[C@@H](OCc4c(-c5c(Cl)cccc5Cl)noc4C4CC4)C3)sc2c1 |  |  |  |  |  |  | 9200 |  |  |  |  | 3060 | 
O=C(O)c1ccc2nc(N3C4CCC3CC(OCc3c(-c5ccccc5OC(F)(F)F)noc3C3CC3)C4)sc2c1 (stereo not given) | 1.92 | 110 (≈ 64.4 µg/mL) | 17 | 0.51 | 1.1 | 173 | 0.69 | 5.1 | < 0.2 | 60 | 11 | 0.54 | 
O=C(O)c1ccc2nc(N3CCC(OCc4c(-c5ccccc5C(F)(F)F)noc4C4CC4)CC3)sc2c1 |  | 131 (≈ 71.2 µg/mL) |  | 0.5 |  |  | 70 |  | 0.38 |  |  | 66 | 
O=C(O)c1ccc2nc(N3CCCC(OCc4c(-c5ccccc5OC(F)(F)F)noc4C4CC4)CC3)sc2c1 (stereo not given) |  | 126 (≈ 72.3 µg/mL) |  | 0.75 |  |  | 6.6 |  | 0.89 |  |  | 4.2 | 
O=C(O)c1ccc2nc(N3CC(OCc4c(-c5ccccc5OC(F)(F)F)noc4C4CC4)C3)sc2c1 |  |  |  |  |  |  | 8400 |  |  |  |  | 1580 | 
O=C(O)c1cc(F)c2nc(N3C4CCC3CC(OCc3c(-c5ccccc5OC(F)F)noc3C3CC3)C4)sc2c1 (stereo not given) | 3.45 | 750 (≈ 439 µg/mL) | 11 | 0.4 | 0.7 | 2120 | 0.8 | 4 | 0.61 | 222 | 14 | 0.27 | 
